Assay results as given in ChEMBL document CHEMBL4364282, “Engineered Substrate for Cyclooxygenase-2: A Pentapeptide Isoconformational to Arachidonic Acid for Managing Inflammation” (J Med Chem, 2019).
Calls of active or inactive are those of the source. No cut-off for these calls is given here. Peptide text beside a SMILES is read from it. * marks the point of attachment. Cbz = O=C(OCc1ccccc1)*; Boc = CC(C)(C)OC(=O)*

Columns and labels:
[1] = biological target: T1, Prostaglandin G/H synthase 2 (Homo sapiens, UniProt P35354); experiment: Substrate activity at COX-2 (unknown origin) in DMSO-d6 assessed as chemical shift of NH protons of glycine residues by 1H NMR analysis; assay type: ADME
T1 sequence (P35354 whole entry): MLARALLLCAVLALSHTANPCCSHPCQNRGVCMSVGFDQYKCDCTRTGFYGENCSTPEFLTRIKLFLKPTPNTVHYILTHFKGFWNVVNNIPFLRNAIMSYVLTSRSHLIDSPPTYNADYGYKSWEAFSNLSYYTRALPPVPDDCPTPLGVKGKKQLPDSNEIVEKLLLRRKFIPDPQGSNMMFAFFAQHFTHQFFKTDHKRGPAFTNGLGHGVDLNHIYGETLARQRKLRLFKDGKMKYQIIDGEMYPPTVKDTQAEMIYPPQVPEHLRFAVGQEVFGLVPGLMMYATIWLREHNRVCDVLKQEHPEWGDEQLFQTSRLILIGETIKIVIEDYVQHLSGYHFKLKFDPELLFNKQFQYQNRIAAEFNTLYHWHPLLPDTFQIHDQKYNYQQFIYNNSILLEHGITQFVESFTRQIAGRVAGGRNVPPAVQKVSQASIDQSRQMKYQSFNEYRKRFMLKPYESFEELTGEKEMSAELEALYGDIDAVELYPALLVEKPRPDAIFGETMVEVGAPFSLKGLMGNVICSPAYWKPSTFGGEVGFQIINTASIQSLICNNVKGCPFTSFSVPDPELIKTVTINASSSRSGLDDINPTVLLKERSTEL

[2] = Drug metabolism in Wistar rat assessed as (S)-2-((S)-1-(2-((S)-2-aminopropanamido)acetyl)pyrrolidine-2-carboxamido)propanoic acid formation at 10 mg/kg, ip measured after 6 hrs by LC-MS analysis; assay type: ADME, organism-based; conditions: in vivo
Summary of the method: (§1)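 Blood serum was taken from treated rats at 30, 60, 90 and 120 min. Proteins were removed by centrifugation, and the supernatants were analysed by LC-MS with HRMS identification of peptide fragments. Breakdown was assessed up to 6 h.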

Rattus norvegicus [3] = experiment: Analgesic activity in Wistar rat model of acetic-acid-induced writhing assessed as inhibition of writhing numbers at 5 to 10 mg/kg, ip preincubated for 30 mins followed by acetic acid induction and measured for 30 mins relative to control; assay type: functional; parameters: scale not given: the % may be the effect or the level left
Summary of the method: (§2)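 Male Wistar rats (250-300 g) in groups of 5. Writhing (abdominal contraction, trunk twisting, hind-leg extension) was induced by intraperitoneal acetic acid, and writhes were counted. Test doses were 5 and 10 mg/kg, with a vehicle control and indomethacin 10 mg/kg as reference. Data are mean±SEM (n=5), analysed by one-way ANOVA with Tukey's test (p<.05 vs control).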

Rattus norvegicus [4] = experiment: (§3) Analgesic activity in Wistar rat model of formalin-induced hyperalgesia assessed as reduction in number of formalin-evoked paw flinching during inflammatory phase at 10 mg/kg administered intraperitoneally 30 mins after NOS inhibitor L-NAME injection followed by formalin induction after 30 mins and measured after 15 to 30 mins post formalin injection; assay type: functional, organism-based
Summary of the method: (§4)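 Formalin paw test in male Wistar rats (250-300 g), 5 per group. Flinching was counted separately in the neurogenic and inflammatory phases. Modulator studies used pre-treatment with substance P, L-NAME or L-arginine (NO precursor) in three groups each. Data are mean±SEM (n=5), analysed by one-way ANOVA with Tukey's test (p<.05 vs control).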

[5] = biological target: T1, Prostaglandin G/H synthase 2; experiment: Substrate activity at COX-2 (unknown origin) in DMSO-d6 assessed as chemical shift of NH protons of alanine residues by 1H NMR analysis; assay type: ADME
[6] = Acute toxicity in Wistar rat assessed as induction of morphological lesions in myocardium at 2000 mg/kg, po measured after 14 days by histological analysis; assay type: organism-based; conditions: in vivo, 336 h
Summary of the method: (§5)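 Acute oral toxicity per OECD guideline: rats fasted 4 h, then vehicle or single dose of 50, 300 or 2000 mg kg^-1; three rats per group. Animals observed for 14 days; one animal from the high-dose group and one control then sacrificed for tissue histology examined for lesions. Male Wistar rats, 250-300 g.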

Rattus norvegicus [7] = experiment: as §3, with “substance P” for “NOS inhibitor L-NAME”; assay type: functional, organism-based; summary of the method: as §4
Rattus norvegicus [8] = experiment: Anti-inflammatory activity in Wistar rat assessed as inhibition of carrageenan-induced paw edema at 10 mg/kg, ip preincubated for 1 hr followed by carrageenan challenge and measured for 6 hrs; assay type: functional, organism-based
Summary of the method: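 Carrageenan-induced paw inflammation in male Wistar rats (250-300 g), three groups of 5 animals. Data are mean±SEM (n=5), analysed by one-way ANOVA with Tukey's multiple range test (p<.05 vs control).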

Rattus norvegicus [9] = experiment: as §3, with “neurogenic” for “inflammatory”, “nitric oxide precursor L-arginine” for “NOS inhibitor L-NAME”, “during first 5” for “after 15 to 30”; assay type: functional, organism-based; summary of the method: as §4
Rattus norvegicus [10] = experiment: Analgesic activity in Wistar rat model of formalin-induced hyperalgesia assessed as reduction in number of formalin-evoked paw flinching during inflammatory phase at 10 mg/kg preincubated for 30 mins followed by formalin treatment and measured after 15 to 30 mins relative to control; assay type: functional; parameters: scale not given: the % may be the effect or the level left; summary of the method: as §4
Rattus norvegicus [11] = experiment: as §3, with “nitric oxide precursor L-arginine” for “NOS inhibitor L-NAME”; assay type: functional, organism-based; summary of the method: as §4
[12] = Drug metabolism in Wistar rat assessed as 2-((S)-2-((S)-1-(2-((S)-2-aminopropanamido)acetyl)pyrrolidine-2-carboxamido)propanamido)acetic acid formation at 10 mg/kg, ip measured after 6 hrs by LC-MS analysis; assay type: ADME, organism-based; conditions: in vivo; summary of the method: as §1
[13] = Acute toxicity in Wistar rat assessed as induction of morphological lesions in kidney at 2000 mg/kg, po measured after 14 days by histological analysis; assay type: organism-based; conditions: in vivo, 336 h; summary of the method: as §5
[14] = Drug metabolism in Wistar rat assessed as (S)-1-(2-((S)-2-aminopropanamido)acetyl)pyrrolidine-2-carboxylic acid formation at 10 mg/kg, ip measured after 6 hrs by LC-MS analysis; assay type: ADME, organism-based; conditions: in vivo; summary of the method: as §1
Rattus norvegicus [15] = experiment: as §3, with “neurogenic” for “inflammatory”, “during first 5” for “after 15 to 30”; assay type: functional, organism-based; summary of the method: as §4
Rattus norvegicus [16] = experiment: Analgesic activity in Wistar rat model of formalin-induced hyperalgesia assessed as reduction in number of formalin-evoked paw flinching during neurogenic phase at 10 mg/kg preincubated for 30 mins followed by formalin treatment and measured during first 5 mins post formalin injection relative to control; assay type: functional; parameters: scale not given: the % may be the effect or the level left; summary of the method: as §4
[17] = Drug metabolism in Wistar rat assessed as methyl 2-((S)-2-((S)-1-(2-aminoacetyl)pyrrolidine-2-carboxamido)propanamido)acetate formation at 10 mg/kg, ip measured after 6 hrs by LC-MS analysis; assay type: ADME, organism-based; conditions: in vivo; summary of the method: as §1
[18] = Drug metabolism in Wistar rat assessed as 2-((S)-2-((S)-1-(2-aminoacetyl)pyrrolidine-2-carboxamido)propanamido)acetic acid formation at 10 mg/kg, ip measured after 6 hrs by LC-MS analysis; assay type: ADME, organism-based; conditions: in vivo; summary of the method: as §1
Rattus norvegicus [19] = experiment: as §3, with “neurogenic” for “inflammatory”, “substance P” for “NOS inhibitor L-NAME”, “during first 5” for “after 15 to 30”; assay type: functional, organism-based; summary of the method: as §4
[20] = biological target: Prostaglandin G/H synthase 1 (Homo sapiens, UniProt P23219); experiment: Inhibition of COX-1 in human whole blood assessed as reduction in calcium ionophore A23187-stimulated thromboxane B2 production by measuring thromboxane B2 level at 1 uM preincubated for 60 mins followed by calcium ionophore A23187 stimulation and measured after 30 mins by ELISA (reference value: 1.4 ng/mL); assay type: tissue-based; conditions: 0.5 h
Summary of the method: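 Human whole blood stimulated with calcium ionophore to drive COX-1, with thromboxane B2 formation measured. The test concentration was 1 μM, and indomethacin 1 μM served as reference.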

[21] = Acute toxicity in Wistar rat assessed as induction of morphological lesions in liver at 2000 mg/kg, po measured after 14 days by histological analysis; assay type: organism-based; conditions: in vivo, 336 h; summary of the method: as §5
Rattus norvegicus [22] = experiment: Analgesic activity in Wistar rat model of acetic-acid-induced writhing assessed as inhibition of writhing numbers at 10 mg/kg, ip preincubated for 30 mins followed by acetic acid induction and measured for 30 mins; assay type: functional, organism-based; summary of the method: as §2
[23] = biological target: T2, Prostaglandin G/H synthase 1 (Ovis aries, UniProt P05979); experiment: Inhibition of ovine COX-1 assessed as reduction in prostaglandin production preincubated for 10 mins followed by arachidonic acid addition and measured after 2 mins by EIA method
T2 sequence (P05979 whole entry): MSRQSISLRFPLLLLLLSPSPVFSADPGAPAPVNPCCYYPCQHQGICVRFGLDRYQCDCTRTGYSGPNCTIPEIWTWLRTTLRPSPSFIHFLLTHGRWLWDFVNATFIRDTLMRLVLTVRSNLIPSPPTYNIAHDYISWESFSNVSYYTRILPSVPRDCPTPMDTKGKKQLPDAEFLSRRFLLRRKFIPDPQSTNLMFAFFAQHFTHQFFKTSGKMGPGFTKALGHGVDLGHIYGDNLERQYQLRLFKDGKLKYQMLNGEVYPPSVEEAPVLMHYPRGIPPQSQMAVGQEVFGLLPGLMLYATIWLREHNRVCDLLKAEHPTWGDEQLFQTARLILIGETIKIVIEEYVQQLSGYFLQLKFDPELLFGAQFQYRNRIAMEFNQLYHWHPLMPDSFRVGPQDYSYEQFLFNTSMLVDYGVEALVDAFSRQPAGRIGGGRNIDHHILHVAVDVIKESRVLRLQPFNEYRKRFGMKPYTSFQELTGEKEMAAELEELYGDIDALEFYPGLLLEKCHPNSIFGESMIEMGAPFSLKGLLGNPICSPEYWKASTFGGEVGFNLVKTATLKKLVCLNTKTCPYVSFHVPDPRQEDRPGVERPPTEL

[24] = substrate: CCCCC/C=C\C/C=C\C/C=C\C/C=C\CCCC(=O)O; experiment: (§6) Substrate activity at COX-2 (unknown origin) in pH 7.5 HEPES buffer assessed as enzyme-mediated test compound metabolism by measuring Km by LC-MS analysis; assay type: ADME, Homo sapiens
[25] = substrate: COC(=O)CNC(=O)[C@H](C)NC(=O)[C@@H]1CCCN1C(=O)CNC(=O)[C@H](C)N; experiment: as §6; assay type: ADME, Homo sapiens

Prostaglandin G/H synthase 1 (Homo sapiens, UniProt P23219), sequence (P23219 whole entry): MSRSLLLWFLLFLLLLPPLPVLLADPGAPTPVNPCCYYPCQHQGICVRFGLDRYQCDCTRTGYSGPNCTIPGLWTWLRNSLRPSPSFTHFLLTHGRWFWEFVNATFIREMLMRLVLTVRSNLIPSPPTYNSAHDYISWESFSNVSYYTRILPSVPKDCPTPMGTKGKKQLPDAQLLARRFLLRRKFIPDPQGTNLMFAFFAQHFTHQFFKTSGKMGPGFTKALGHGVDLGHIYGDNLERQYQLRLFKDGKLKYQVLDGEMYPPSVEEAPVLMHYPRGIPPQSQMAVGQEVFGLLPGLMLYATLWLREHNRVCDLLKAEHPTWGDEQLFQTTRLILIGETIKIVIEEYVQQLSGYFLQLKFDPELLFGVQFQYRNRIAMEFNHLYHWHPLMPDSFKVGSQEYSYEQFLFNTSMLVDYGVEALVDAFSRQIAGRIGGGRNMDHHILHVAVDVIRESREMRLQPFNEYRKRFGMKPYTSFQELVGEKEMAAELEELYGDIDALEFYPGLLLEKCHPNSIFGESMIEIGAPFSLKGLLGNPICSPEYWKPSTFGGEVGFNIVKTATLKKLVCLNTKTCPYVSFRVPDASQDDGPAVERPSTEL

Molecule: COC(=O)CNC(=O)[C@H](C)NC(=O)[C@@H]1CCCN1C(=O)CNC(=O)[C@H](C)N (H-AGPAG-OMe)
- Activity [1]: Active
- Drug metabolism [2]: Metabolite_Detected
- Activity (Rattus norvegicus [3]): 80%
- Activity (Rattus norvegicus [4]): Active
- Activity [5]: Active
- Activity [6]: Non-Toxic
- Activity (Rattus norvegicus [7]): inactive
- Activity (Rattus norvegicus [8]): Active
- Activity (Rattus norvegicus [9]): inactive
- Activity (Rattus norvegicus [10]): 80%
- Activity (Rattus norvegicus [11]): inactive
- Drug metabolism [12]: Metabolite_Detected
- Activity [13]: Non-Toxic
- Drug metabolism [14]: Metabolite_Detected
- Activity (Rattus norvegicus [15]): Active
- Activity (Rattus norvegicus [16]): 56%
- Drug metabolism [17]: Metabolite_Detected
- Drug metabolism [18]: Metabolite_Detected
- Activity (Rattus norvegicus [19]): inactive
- Activity [20]: 1.2 ng/mL
- Activity [21]: Non-Toxic

Molecule: COc1ccc2c(c1)c(CC(=O)O)c(C)n2C(=O)c1ccc(Cl)cc1 [INDOMETHACIN]
- Activity (Rattus norvegicus [8]): Active
- Activity (Rattus norvegicus [10]): Active
- Activity (Rattus norvegicus [16]): inactive
- Activity (Rattus norvegicus [22]): Active
- Activity [20]: 0.7 ng/mL

Molecule: COC(=O)CNC(=O)[C@H](C)NC(=O)[C@@H]1CCCN1C(=O)CNC(=O)[C@H](C)NC(=O)OCc1ccccc1 (Cbz-AGPAG-OMe)
- Activity (Rattus norvegicus [3]): 80%

Molecule: COC(=O)[C@H](Cc1ccccc1)NC(=O)[C@@H]1CCCN1C(=O)CNC(=O)[C@H](CCSC)NC(=O)OCc1ccccc1 (Cbz-MGPF-OMe)
- Activity (Rattus norvegicus [3]): Active
- IC50 [23]: 0.5 µM

Molecule: COC(=O)CNC(=O)[C@H](CCSC)NC(=O)[C@H](Cc1ccccc1)NC(=O)[C@@H]1CCCN1C(=O)OC(C)(C)C (Boc-PFMG-OMe)
- Activity (Rattus norvegicus [3]): Active
- IC50 [23]: 50 µM

Molecule: COC(=O)CNC(=O)[C@H](Cc1ccccc1)NC(=O)[C@@H]1CCCN1C(=O)[C@H](Cc1ccccc1)NC(=O)[C@H](C)NC(=O)OCc1ccccc1 (Cbz-AFPFG-OMe)
- Activity (Rattus norvegicus [3]): Active
- IC50 [23]: 600 µM

B1: Prostaglandin G/H synthase 2 (Homo sapiens) (protein)
chain: MLARALLLCAVLALSHTANPCCSHPCQNRGVCMSVGFDQYKCDCTRTGFYGENCSTPEFLTRIKLFLKPTPNTVHYILTHFKGFWNVVNNIPFLRNAIMSYVLTSRSHLIDSPPTYNADYGYKSWEAFSNLSYYTRALPPVPDDCPTPLGVKGKKQLPDSNEIVEKLLLRRKFIPDPQGSNMMFAFFAQHFTHQFFKTDHKRGPAFTNGLGHGVDLNHIYGETLARQRKLRLFKDGKMKYQIIDGEMYPPTVKDTQAEMIYPPQVPEHLRFAVGQEVFGLVPGLMMYATIWLREHNRVCDVLKQEHPEWGDEQLFQTSRLILIGETIKIVIEDYVQHLSGYHFKLKFDPELLFNKQFQYQNRIAAEFNTLYHWHPLLPDTFQIHDQKYNYQQFIYNNSILLEHGITQFVESFTRQIAGRVAGGRNVPPAVQKVSQASIDQSRQMKYQSFNEYRKRFMLKPYESFEELTGEKEMSAELEALYGDIDAVELYPALLVEKPRPDAIFGETMVEVGAPFSLKGLMGNVICSPAYWKPSTFGGEVGFQIINTASIQSLICNNVKGCPFTSFSVPDPELIKTVTINASSSRSGLDDINPTVLLKERSTEL
- Km [24]: 210 µM
- kcat [24]: 200 s⁻¹
- kcat/Km [24]: 950000 M⁻¹ s⁻¹
- Km [25]: 21 µM
- kcat [25]: 13.2 s⁻¹
- kcat/Km [25]: 630000 M⁻¹ s⁻¹
